Data published in BindingDB's records for doi:10.1021/jm0300274 (The University of Georgia, 2003).

Each compound was assayed on HIV-1 (antiviral activity in human PBM cells) (assay: Anti-HIV-1 activity determined in human peripheral blood mononuclear PBM cells, expressed as EC50).
In short: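 PHA-stimulated (2-3 days) human PBM cells from healthy seronegative donors were infected with HIV-1 LAI for 1 h in bulk, then placed into 10-fold serial compound dilutions. Medium contained IL-2 and DEAE-dextran. After 5 days at 37 °C, supernatant virus was pelleted and RT activity measured. EC50 was taken from the concentration-response curve by the median effect method.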

Row | EC50 | SMILES
1 | > 100 µM | Nc1nc2c(ncn2[C@H]2CC(F)(F)[C@H](CO)O2)c(=O)[nH]1
2 | > 100 µM | O=c1ccn([C@@H]2CC(F)(F)[C@H](CO)O2)c(=O)[nH]1
3 | 11.5 µM | Nc1ccn([C@@H]2CC(F)(F)[C@H](CO)O2)c(=O)n1
4 | > 100 µM | Cc1cn([C@@H]2CC(F)(F)[C@H](CO)O2)c(=O)[nH]c1=O
5 | > 100 µM | O=c1[nH]cnc2c1ncn2[C@@H]1CC(F)(F)[C@H](CO)O1
6 | > 100 µM | O=c1ccn([C@H]2CC(F)(F)[C@H](CO)O2)c(=O)[nH]1
7 | > 100 µM | Cc1cn([C@H]2CC(F)(F)[C@H](CO)O2)c(=O)[nH]c1=O
8 | 8.8 µM | Nc1nc(=O)n([C@@H]2CC(F)(F)[C@H](CO)O2)cc1F
9 | > 100 µM | Nc1nc2c(ncn2[C@@H]2CC(F)(F)[C@H](CO)O2)c(=O)[nH]1
10 | > 100 µM | Nc1ncnc2c1ncn2[C@H]1CC(F)(F)[C@H](CO)O1
11 | > 100 µM | Nc1ccn([C@H]2CC(F)(F)[C@H](CO)O2)c(=O)n1
12 | > 100 µM | O=c1[nH]cnc2c1ncn2[C@H]1CC(F)(F)[C@H](CO)O1
13 | > 100 µM | Nc1ncnc2c1ncn2[C@@H]1CC(F)(F)[C@H](CO)O1
14 | > 100 µM | Nc1nc(=O)n([C@H]2CC(F)(F)[C@H](CO)O2)cc1F
15 | > 100 µM | Cc1cn([C@H]2C=C(F)[C@H](CO)O2)c(=O)[nH]c1=O
16 | 38.5 µM | Nc1nc2c(ncn2[C@@H]2C=C(F)[C@H](CO)O2)c(=O)[nH]1
17 | > 100 µM | O=c1[nH]cnc2c1ncn2[C@H]1C=C(F)[C@@H](CO)O1
18 | > 100 µM | Nc1ncnc2c1ncn2[C@@H]1C=C(F)[C@H](CO)O1
19 | > 100 µM | Nc1ncnc2c1ncn2[C@H]1C=C(F)[C@H](CO)O1
20 | > 100 µM | Cc1cn([C@@H]2C=C(F)[C@H](CO)O2)c(=O)[nH]c1=O
21 | > 100 µM | Nc1nc2c(ncn2[C@H]2C=C(F)[C@H](CO)O2)c(=O)[nH]1
